Results as given in article PMC3078649 (Molecular pharmaceutics, 2010).

How the values were obtained:
[1] = test system: MDCK cell monolayers; conditions: shown previously; cited from earlier work
[2] = test system: intercellular junctions of Caco-2 cell monolayers; experiment: Inhibition of intercellular junction resealing; type: cell-based; conditions: for Activity in the resealing assay compared to either ADT6 or HAV6: conjugates with aminocaproic acid (cap) linker; for Inhibition of resealing (% TEER difference between 8- and 2-h time points) compared to blank: AP-BL sides of Caco-2 monolayers (Fig. 5); for Inhibition of resealing of intercellular junctions (TEER time course): 0.5 mM peptide, AP-BL sides, conditioned Caco-2 monolayers
Procedure, shortened: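 Caco-2 cells were grown on 3 µm-pore Transwell inserts (50,000 cells/insert) and used on days 15–20. Initial TEER was taken after 1 h at 37 °C in HBSS pH 7.4 (10 mM Hepes, 1% glucose, 2.0 mM CaCl2). Cells were conditioned 2 h in calcium-free medium. Peptide (0.5 or 1.0 mM) in Ca-HBSS was added AP, BL or AP-BL, with blank and unrelated-peptide controls. TEER was read hourly, minus 90 Ω × cm2 background, in triplicate. Inhibition was the TEER change from 2 to 8 h.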

[3] = test system: Caco-2 cell monolayers; experiment: Peptide stability on Caco-2 cell monolayers; type: in vitro ADME
[4] = test system: E-cadherin-mediated adhesion of Caco-2 cells; conditions: shown previously; cited from earlier work
[5] = test system: E-cadherin-mediated adhesion of Caco-2 cells; experiment: Homotypic adhesion of Caco-2 single cells to attached cells; type: cell-based; conditions: 250 µM peptide
Procedure, shortened: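 Single Caco-2 cells were released by Ca2+/Mg2+-free EBSS (1 h, 37 °C) and labelled with BCECF-AM. They were added at 5 × 10^4 cells/well to Caco-2 monolayers pretreated 2 h at 37 °C in Ca2+-free EBSS (1 mM Mg2+, 0.1% BSA). Co-incubation with peptide was 2 h at 37 °C. Positive control was anti-E-cadherin antibody DECMA-1 at 1:100. Unbound cells were removed and attached cells lysed; fluorescence was read at ex 485/em 530 nm.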

[6] = test system: blood brain barrier; experiment: In situ rat brain perfusion, 14C-mannitol permeation; type: in vivo; conditions: for Enhancement of 14C-mannitol permeation through the BBB compared to vehicle: 1.0 mM test substance pre-perfused 4 min at 10 ml/min, triplicate
Procedure, shortened: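 Perfusion was 4 min with vehicle (0.5% Tween in sterile saline) or 1.0 or 0.5 mM peptide, then immediately 4 min with 14C-mannitol (10 µCi). Brain radioactivity was measured in triplicate, reported as mean ± SD, and compared with vehicle (p < 0.05).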

[7] = test system: blood brain barrier; experiment: In situ rat brain perfusion, [3H; type: in vivo; conditions: 1.0 mM HAV6 first, then daunomycin with 500 µM verapamil; p < 0.001 (Fig. 3 E)
[8] = test system: EC5 domain of E-cadherin; conditions: cited from earlier work

Ac-ADTPPV-NH2 [ADT6]
Enhancement of 14C-mannitol permeation through MDCK cell monolayers [1]: enhance ^14C-mannitol through MDCK cell monolayers

Ac-DTPPV-cap-SHAVSS-NH2
Activity in the resealing assay compared to either ADT6 or HAV6 [2]: did not show any improved activity

Ac-HSVSAS-NH2 [HAVscr, reference compound]
Inhibition of resealing (% TEER difference between 8- and 2-h time points) compared to blank ([2]; 1.0 mM peptide): could not suppress the resealing

Ac-LFSHAVSSNG-NH2 [HAV10]
Inhibition of resealing of intercellular junctions (TEER time course) [2]: not at 0.5 mM
Enhancement of 14C-mannitol permeation through MDCK cell monolayers [1]: enhance ^14C-mannitol through MDCK cell monolayers
Peptide concentration remaining ([3]; 100 µM peptide, apical side of Caco-2 cell monolayers, 8 h incubation): 80%
Inhibition of homotypic Caco-2 cell adhesion [4]: inhibit the homotypic Caco-2 cell adhesion

Ac-NDDGGQFVVT-NH2 [BLG3]
Inhibition of resealing (% TEER difference between 8- and 2-h time points) compared to blank ([2]; 1.0 mM peptide): could not inhibit the resealing

Ac-QDPELPDKNM-NH2 [BLG2]
Potency in blocking homotypic cell-cell adhesion relative to BLG1 and BLG4 [5]: more potent

Ac-QGADTPPVGV-NH2 [ADT10]
Inhibition of resealing of intercellular junctions (TEER time course) [2]: still active
Inhibition of resealing (% TEER difference between 8- and 2-h time points) compared to blank ([2]; 1.0 mM peptide): significantly suppress the resealing
Enhancement of 14C-mannitol permeation through MDCK cell monolayers [1]: enhance ^14C-mannitol through MDCK cell monolayers

Ac-SHAVSS-NH2 [HAV6]
Amount of mannitol delivered to the brain: lowering when HAV6 was lowered from 1.0 mM to 0.5 mM ([6]; 0.5 mM versus 1.0 mM HAV6): 40%
Enhancement of 14C-mannitol permeation through the BBB compared to vehicle [6]: significantly enhanced
Amount of daunomycin in the brain compared to vehicle-treated BBB [7]: tremendous increase
Binding to the expressed EC5 domain by NMR spectroscopy [8]: bind the expressed EC5 domain
Metabolic stability on Caco-2 cell monolayer ([3]; 96-h incubation on Caco-2 cell monolayer): metabolically stable

Ac-SHAVSS-cap-ADTPPV-NH2
Activity in the resealing assay compared to either ADT6 or HAV6 [2]: did not show any improved activity

Ac-SSVAHS-NH2 [HAVrev, reference compound]
Inhibition of resealing (% TEER difference between 8- and 2-h time points) compared to blank ([2]; 1.0 mM peptide): could not suppress the resealing

Ac-TYRIWRDTAN-NH2 [BLG4]
Rank of inhibitory activity in the resealing assay among BLG peptides ([2]; 1.0 mM peptide, AP-BL sides (Fig. 5)): best inhibitory activity
Inhibition of resealing (% TEER difference between 8- and 2-h time points) compared to blank ([2]; 1.0 mM peptide): significantly suppress the resealing
Binding to the expressed EC5 domain by NMR spectroscopy [8]: bind the expressed EC5 domain

EATDSG [LABL6, reference compound]
Enhancement of 14C-mannitol permeation through the BBB compared to vehicle [6]: did not enhance
